Measurements as given in ChEMBL document CHEMBL1131140, “Synthesis and antimalarial activities of fluoroalkyl derivatives of dihydroartemisinin” (J Med Chem, 1998).

What follows are compounds tested on Plasmodium falciparum (assay: In vitro antimalarial activity for Plasmodium falciparum W-2).
Assay type: functional, organism-based
Procedure, shortened: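 P. falciparum W-2 cultured in A+ human erythrocytes, RPMI with 10% A+ human serum, 25 mM HEPES, 25 mM NaHCO3, 37 °C, 10% O2/6% CO2/84% N2. Assay at 0.5% parasitemia, 1.5% hematocrit; 2-fold dilutions (methanol stocks), final 1.6–200 nM in triplicate; [3H]hypoxanthine uptake over 42 h; IC50 by nonlinear regression of log dose–response; mean of ≥3 experiments.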

Compound	IC50 [nM]
C[C@@H]1CC[C@H]2[C@@H](C)C(OCC(F)(F)C(F)(F)F)O[C@@H]3OC4(C)CC[C@@H]1[C@]32OO4 (single isomer, unassigned)	27
C[C@@H]1CC[C@H]2[C@@H](C)C(OCC(F)(F)C(F)(F)C(F)(F)F)O[C@@H]3OC4(C)CC[C@@H]1[C@]32OO4 (single isomer, unassigned)	36
CCOC(=O)C(OC1O[C@@H]2OC3(C)CC[C@H]4[C@H](C)CC[C@@H]([C@H]1C)[C@@]24OO3)C(F)(F)F (single isomer, unassigned)	61
C[C@H]1C(OCC(F)(F)F)O[C@@H]2OC3(C)CC[C@H]4[C@H](C)CCC1[C@@]24OO3 (single isomer, unassigned)	31
C[C@@H]1CC[C@H]2[C@@H](C)C(OC(c3ccccc3)(C(F)(F)F)C(F)(F)F)O[C@@H]3OC4(C)CC[C@@H]1[C@]32OO4 (single isomer, unassigned)	38
C[C@@H]1CC[C@H]2[C@@H](C)C(OC(C(F)(F)F)C(F)(F)F)O[C@@H]3OC4(C)CC[C@@H]1[C@]32OO4 (single isomer, unassigned)	34
C[C@@H]1CC[C@H]2[C@@H](C)C(OC(c3ccccc3)C(F)(F)F)O[C@@H]3OC4(C)CC[C@@H]1[C@]32OO4 (single isomer, unassigned)	66
C[C@@H]1CC[C@H]2[C@@H](C)[C@](O)(C(F)(F)F)O[C@@H]3OC4(C)CC[C@@H]1[C@]32OO4 (single isomer, unassigned)	2.6
CC(OC1O[C@@H]2OC3(C)CC[C@H]4[C@H](C)CC[C@@H]([C@H]1C)[C@@]24OO3)C(F)(F)F (single isomer, unassigned)	35
CO[C@H]1O[C@@H]2O[C@@]3(C)CC[C@H]4[C@H](C)CC[C@@H]([C@H]1C)[C@@]24OO3 [ARTEMETHER]	5.4
COC1O[C@@H]2OC3(C)CC[C@H]4[C@H](C)CC[C@@H]([C@H]1C)[C@@]24OO3 (single isomer, unassigned)	7.5
C[C@@H]1CC[C@H]2[C@@H](C)C(OCC(F)(F)C(F)C(F)(F)F)O[C@@H]3OC4(C)CC[C@@H]1[C@]32OO4 (single isomer, unassigned)	34
